Here are results for 13 molecules from ChEMBL document CHEMBL4699557, “Structure activity relationship of novel antiviral nucleosides against Enterovirus A71” (Bioorg Med Chem Lett, 2020).

Activity calls are given as the source filed them. The rule behind the calls is not given here.

Data set [1] concerns enterovirus D68. As to the kind of experiment: Antiviral activity against Enterovirus D68 US/KY/14-18953 infected in RD cells assessed as reduction in virus yield by visual inspection method. It counts as functional, organism-based. Conditions: Enterovirus D, US/KY/14-18953, RD. The method in brief:
(§1)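 Cell-based inhibition of virus replication. Vero 76 cells for Coxsackie B3 and poliovirus 1; RD cells for enterovirus 68. Two read-outs: visual scoring of virus yield reduction and neutral red uptake for cytopathic effect. EC50 is reported, and EC90 for some visual values.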

The test system of data set [2] is Enterovirus A71. Nature of the data set: microbe, parasite or virus in culture. In kind it is functional, organism-based, Tainin/4643/98, Vero 76. Conditions: Enterovirus A; for EC50: Tainin/4643/98, Vero 76, 72 h.
The subject of data set [3] is Respiratory syncytial virus. Nature of the data set: Antiviral activity against Respiratory syncytial virus. In kind it is functional, organism-based.
Data set [4] has as its system enterovirus D68. As to the kind of experiment: Antiviral activity against Enterovirus D68 US/KY/14-18953 strain infected in RD cells assessed as reduction in virus-induced cytopathic effect by neutral red uptake assay. Conditions: Enterovirus D, US/KY/14-18953, RD. In kind it is functional, organism-based. A digest of the protocol:
as §1
A general note: Cytopathic effects are the visible damage that an infection or toxin causes in cultured cells.

Data set [5] concerns Vero 76. Nature of the data set: (§2) Cytotoxicity against monkey Vero 76 cells by microscopic analysis. It counts as cell-based. Conditions: chlorocebus sabaeus, vero 76.
A short description of data set [6]: in vitro. Conditions: monkey, Vero 76 cells.
Data set [7] has as its system RD. Nature of the data set: Cytotoxicity against human RD cells by neutral red uptake assay. It counts as cell-based.
The test system of data set [8] is Vero 76. As to the kind of experiment: (§3) Cytotoxicity against monkey Vero 76 cells by neutral red uptake assay. Conditions: chlorocebus sabaeus, vero 76. It counts as cell-based.
The test system of data set [9] is Enterovirus A71. Nature of the data set: microbe, parasite or virus in culture. In kind it is functional, organism-based. Conditions: Enterovirus A, Tainin/4643/98, Vero 76, 72 h.
A short description of data set [10]: Selectivity index, ratio of CC50 for human RD cells to EC50 for Enterovirus D68 US/KY/14-18953 by neutral red uptake assay. It counts as toxicity. Conditions: read-out: Ratio CC50/EC50. The method in brief: (§4)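 Selectivity index calculated as CC50/EC50, both from the same cell line and the same read-out (visual or neutral red).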
Data set [11] in a line: in vitro. Conditions: monkey, Vero 76 cells. This is another data set of the same source.
In data set [12] the test system is RD. As to the kind of experiment: Cytotoxicity against human RD cells by microscopic based visual inspection method. It counts as cell-based.
A short description of data set [13]: Selectivity index, ratio of CC50 for human RD cells to EC50 for Enterovirus D68 US/KY/14-18953 strain. It counts as toxicity. A digest of the protocol:
as §4

Data set [14] relates to Coxsackievirus. As to the kind of experiment: Antiviral activity against Coxsackie virus B3 HA 201 933 infected in Vero 76 cells assessed as reduction in virus yield by visual inspection method. In kind it is functional, organism-based. Conditions: B3 HA 201 933, Vero 76. The method in brief:
as §1

The nature of data set [15]: Selectivity index, ratio for CC50 of monkey Vero 76 cells to EC50 for Coxsackie virus B3 HA 201 933 by visual inspection method. In kind it is toxicity. Conditions: read-out: Ratio CC50/EC50. The method in brief: as §4
In data set [16] the test system is Coxsackievirus. Nature of the data set: Antiviral activity against Coxsackie virus B3 HA 201 933 infected in Vero 76 cells assessed as reduction in virus-induced cytopathic effect by neutral red uptake assay. It counts as functional, organism-based. Conditions: B3 HA 201 933, Vero 76. A digest of the protocol:
as §1

Data set [17] can be described thus: Selectivity index, ratio of CC50 for monkey Vero 76 cells to EC50 for Poliovirus 1 Mahoney. In kind it is toxicity. Conditions: read-out: Ratio CC50/EC50. A digest of the protocol:
as §4

A short description of data set [18]: Selectivity index, ratio of CC50 for monkey Vero 76 cells to EC50 for Poliovirus 1 Mahoney by neutral red uptake assay. In kind it is toxicity. Conditions: read-out: Ratio CC50/EC50. A digest of the protocol:
as §4

The test system of data set [19] is Poliovirus 1. As to the kind of experiment: Antiviral activity against Poliovirus 1 Mahoney infected in monkey Vero 76 cells assessed as reduction in virus yield by visual inspection method. In kind it is functional, organism-based. Conditions: Enterovirus C. The method in brief: as §1
Data set [20] is described as follows: Selectivity index, ratio for CC50 of monkey Vero 76 cells to EC50 for Coxsackie virus B3 HA 201 933 by neutral red uptake assay. In kind it is toxicity. Conditions: read-out: Ratio CC50/EC50. The method in brief: as §4
The subject of data set [21] is Poliovirus 1. Nature of the data set: Antiviral activity against Poliovirus 1 Mahoney infected in monkey Vero 76 cells assessed as reduction in virus-induced cytopathic effect by neutral red uptake assay. In kind it is functional, organism-based. Conditions: Enterovirus C. A digest of the protocol: as §1
The nature of data set [22]: as §2. In kind it is cell-based. Conditions: chlorocebus sabaeus, Vero 76 cells.
Data set [23] in a line: as §3. It counts as cell-based. Conditions: chlorocebus sabaeus, Vero 76 cells.
For a further data set, the system named is Tacaribe virus. As to the kind of experiment: Antiviral activity against Tacaribe virus. In kind it is functional, organism-based. Conditions: Mammarenavirus tacaribeense.
In data set [24] the test system is Enterovirus A71. As to the kind of experiment: Antiviral activity against Enterovirus 71. It counts as functional, organism-based. Conditions: Enterovirus A.
Data set [25] in a line: Inhibition of capsid protein VP1 in Enterovirus 71. Also noted: species or system Enterovirus A71.
In data set [26] the target is 5-hydroxytryptamine receptor 2B (Homo sapiens, UniProt P41595). As to the kind of experiment: Binding affinity to 5HT2B (unknown origin).
Sequence of 5-hydroxytryptamine receptor 2B (P41595 whole entry): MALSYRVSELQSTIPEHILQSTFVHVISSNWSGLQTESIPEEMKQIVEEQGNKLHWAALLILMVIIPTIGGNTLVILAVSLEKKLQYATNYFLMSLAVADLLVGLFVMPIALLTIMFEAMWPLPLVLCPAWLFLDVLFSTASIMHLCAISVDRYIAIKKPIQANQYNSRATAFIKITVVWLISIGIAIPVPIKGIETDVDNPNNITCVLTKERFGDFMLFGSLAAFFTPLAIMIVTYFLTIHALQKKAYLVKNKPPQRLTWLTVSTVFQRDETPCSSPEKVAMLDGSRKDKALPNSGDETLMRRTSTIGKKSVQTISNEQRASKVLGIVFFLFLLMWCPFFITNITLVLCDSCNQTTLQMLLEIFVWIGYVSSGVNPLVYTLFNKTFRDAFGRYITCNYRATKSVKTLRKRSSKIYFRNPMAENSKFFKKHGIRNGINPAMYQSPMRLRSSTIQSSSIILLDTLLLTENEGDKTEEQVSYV

One may read the EC90 as the concentration needed for an effect of 90%. The EC50 is the concentration giving half of the maximal effect. The term CC50 denotes the concentration that lowers cell viability or growth by half. For the molecule `O[C@@H]1[C@H](O)[C@@H]2C[C@@H]2[C@H]1n1cnc2c(NC(C3CC3)C3CC3)nc(Cl)nc21`, the EC90 in the data set on enterovirus D68 [1] is 15 µM. The figures for the EC50 in the data set on Enterovirus A71 [2], in the data set on enterovirus D68 [4] and with Enterovirus A71 [9] were 3.6 µM, 9.3 µM and 3.4 µM, respectively. Besides, the result in data set [3] was inactive. In addition, the half-maximal cytotoxic concentration (CC50) in the data set on Vero 76 [5] was more than 100 µM; in the data set on RD [7], 41 µM; in the data set on Vero 76 [8], 34 µM; in the data set on RD [12] it was 41 µM. For the same molecule, the selectivity ratio was more than 28 in “in vitro [6]”, 4.4 in [10], 10 in the data set “in vitro [11]” and 2.7 in [13] (read-out: Ratio).

For the molecule `CC(C)S(=O)(=O)n1c(N)nc2ccc(/C(=N/O)c3ccccc3)cc21` [ENVIROXIME], the concentration for a half-maximal effect (EC50) in the data set on enterovirus D68 [1] was 0.032 µM; with Coxsackievirus [14], less than 0.01 µM; in the data set with Coxsackievirus [16], less than 0.01 µM; in the data set on enterovirus D68 [4], 0.032 µM; in the data set with Poliovirus 1 [19], 0.015 µM; in the data set with Poliovirus 1 [21], less than 0.01 µM. Besides, the selectivity ratio in data set [15] was more than 1000; in [17] it was more than 670; in data set [18] it was more than 490; in data set [10] it was 47; in data set [20], more than 450; in data set [13] (read-out: Ratio CC50/EC50) it was 130. For the same molecule, the half-maximal cytotoxic concentration (CC50) in the data set with RD [7] came out at 1.5 µM; in the data set with RD [12], 4.2 µM.

As for `CC(C)[C@@H](Nc1nc(Cl)nc2c1ncn2[C@H]1[C@H](O)[C@H](O)[C@]2(CN=[N+]=[N-])C[C@H]12)C1CC1`, the values for the EC50 in the data set on Enterovirus A71 [2] and in the data set with Enterovirus A71 [9] were 5.3 µM and 4.8 µM, respectively. Besides, the CC50 in the data set on Vero 76 [5] and with Vero 76 [8] was 32 µM throughout. In addition, the selectivity ratio was found to be 6 in the data set “in vitro [6]” and 6.7 in the data set “in vitro [11]”.

In the case of `OC[C@@]12C[C@@H]1[C@@H](n1cnc3c(N[C@H](C4CCC4)C4CC4)nc(Cl)nc31)[C@H](O)[C@@H]2O`, the EC50 is 16 µM in the data set with Enterovirus A71 [2] and 9.3 µM in the data set with Enterovirus A71 [9]. The CC50 was more than 50 µM with Vero 76 [5] and 14 µM in the data set with Vero 76 [8]. Further, the figures for the selectivity ratio in the data set “in vitro [6]” and in the data set “in vitro [11]” were more than 3.1 and 1.5, respectively.

Molecule `OC[C@@]12C[C@@H]1[C@@H](n1ccc3c(NC(C4CCC4)C4CCC4)nc(Cl)nc31)[C@H](O)[C@@H]2O` displayed an EC50 in the data set on Enterovirus A71 [2] of 32 µM. Also, the half-maximal cytotoxic concentration (CC50) in data set [22] is more than 100 µM; in [23], 86 µM. The selectivity ratio is more than 3.1 in the data set “in vitro [6]” and 3.6 in “in vitro [11]”.

On to `CCOC(=O)c1ccc(OCCC2CCN(c3ccc(C)nn3)CC2)cc1` [PIRODAVIR], for which the concentration giving a half-maximal response (EC50) came out at 0.86 µM in the data set with Enterovirus A71 [2] and 0.57 µM in the data set on Enterovirus A71 [9]. The values for the CC50 in the data set on Vero 76 [5] and in the data set on Vero 76 [8] were more than 27 µM and 17 µM, respectively. For the same molecule, the selectivity ratio in the data set “in vitro [6]” is more than 31; in “in vitro [11]” it was 30.

`CC(C)[C@@H](Nc1nc(Cl)nc2c1ncn2[C@H]1[C@H](O)[C@H](O)[C@]2(CO)C[C@H]12)C1CC1`: the EC50 was found to be 32 µM with enterovirus D68 [1]; 16 µM with Coxsackievirus [14]; 16 µM in the data set with Coxsackievirus [16]; 32 µM with enterovirus D68 [4]; 9.1 µM in the data set on Enterovirus A71 [9]; 28 µM with Poliovirus 1 [19]. Also, the EC50 in the data set with Poliovirus 1 [21] was 27 µM. In the data set with Enterovirus A71 [2] (Tainin/4643/98, Vero 76, time 72 hrs), the 90% effect concentration (EC90) is 7.7 µM. Further, the half-maximal cytotoxic concentration (CC50) is 24 µM in the data set with Vero 76 [5], more than 100 µM in the data set with RD [7], 24 µM in the data set on Vero 76 [8] and more than 100 µM in the data set on RD [12].

For `OC[C@@]12C[C@@H]1[C@@H](n1cnc3c(NC(C4CC4)C4CC4)nc(Cl)nc31)[C@H](O)[C@@H]2O`, the result in the data set with Tacaribe virus was inactive. The figures for the CC50 in the data set with Vero 76 [5] and in the data set with Vero 76 [8] were more than 100 µM and 68 µM, respectively.

Turning to `OC[C@H]1O[C@@H](n2cnc3c(NCc4cccc(C(F)(F)F)c4)ncnc32)[C@H](O)[C@@H]1O`, in the data set on Enterovirus A71 [24], the EC50 is 68 nM.

As usually defined, the IC50 is the midpoint of a concentration-inhibition curve. In data set [25], `CCn1nnc(-c2ccc(OCCC(C)CCN3CCN(c4ccncc4)C3=O)cc2)n1` (configuration not stated) registered an IC50 of 0.8 nM.

Broadly, the Ki is the equilibrium dissociation constant of an inhibitor or competing ligand from its target. As to `CC(C)[C@@H](Nc1nc(I)nc2c1ncn2[C@H]1[C@H](O)[C@H](O)[C@]2(CO)C[C@H]12)C1CC1`, the half-maximal effective concentration (EC50) came to 18 µM with Enterovirus A71 [2] and 20 µM in the data set with Enterovirus A71 [9]. In addition, the CC50 in the data set on Vero 76 [5] is 100 µM; in the data set with Vero 76 [8], 46 µM. For the same molecule, the selectivity ratio in the data set “in vitro [6]” worked out at 5.6; in “in vitro [11]” it was 2.3. Further, in [26], the affinity, expressed as Ki, was 170 nM.

Consider `CC(C)[C@@H](Nc1nc(Cl)nc2c1ncn2[C@H]1[C@H](O)[C@H](O)[C@]2(CF)C[C@H]12)C1CC1`, for which the EC90 with enterovirus D68 [1] was found to be 7.7 µM. Moreover, the figures for the concentration for a half-maximal effect (EC50) in the data set with enterovirus D68 [4] and with Enterovirus A71 [9] were 16 µM and 3 µM, respectively. Also, the cytotoxic concentration (CC50) in the data set on Vero 76 [5] was found to be 36 µM; in the data set with RD [7] it was 42 µM; in the data set on Vero 76 [8], 33 µM; with RD [12], 42 µM. For the same molecule, the selectivity ratio in “in vitro [6]” was 10; in [10], 2.6; in “in vitro [11]”, 11; in [13] (read-out: Ratio), 5.4. Moreover, the Ki in [26] was determined as 934 nM.

Consider `CC(C)[C@@H](Nc1nc(Cl)nc2c1ncn2[C@H]1[C@H](O)[C@H](O)[C@]2(CCl)C[C@H]12)C1CC1`, for which the results for the concentration giving a half-maximal response (EC50) in the data set on Enterovirus A71 [2] and with Enterovirus A71 [9] were 4.3 µM and 3.9 µM, respectively. Besides, the CC50 stood at 32 µM in the data set on Vero 76 [5] and 27 µM in the data set with Vero 76 [8]. For the same molecule, the selectivity ratio in the data set “in vitro [6]” came out at 7.4; in “in vitro [11]”, 6.9.
